From ChEMBL document CHEMBL1124759, “Fluoronaphthyridines and quinolones as antibacterial agents. 2. Synthesis and structure-activity relationships of new 1-tert-butyl 7-substituted derivatives” (J Med Chem, 1990)
≈ marks a conversion by molar mass, not a printed value.

Assays:
Enterococcus faecium = test: In vitro minimum inhibitory concentration (MIC) against Enterococcus faecium A 24885 at 37 degrees C for 18 h.; assay type: functional
In short: (§1)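 Two-fold serial broth dilution in nutrient broth. Inoculum adjusted to 10^6 cfu/mL. Compounds tested from 0.0005 to 250 µg/mL.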

Klebsiella pneumoniae [1] = test: Efficacy on systematic infections against Klebsiella pneumoniae A 9664 after oral administration in mice; assay type: functional; details: read-out: PD50
In short: (§2)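 Mice given compound orally after lethal systemic infection. Read-out is the oral dose protecting 50% of mice from death (PD50), reported in mg/kg.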

[2] = Tested for aqueous solubility; details: aqueous medium
Enterobacter cloacae = test: In vitro minimum inhibitory concentration (MIC) against Enterobacter cloacae A 9656 at 37 degrees C for 18 h.; assay type: functional
Serratia marcescens = test: In vitro minimum inhibitory concentration (MIC) against Serratia marcescens A 20019 at 37 degrees C for 18 hr; assay type: functional; in short: as §1
Pseudomonas aeruginosa [3] = test: In vitro minimum inhibitory concentration (MIC) against Pseudomonas aeruginosa A 9843 at 37 degrees C for 18 h; assay type: functional; in short: as §1
Klebsiella pneumoniae [4] = test: In vitro minimum inhibitory concentration (MIC) against Klebsiella pneumoniae A 9664 at 37 degrees C for 18 h.; assay type: functional; in short: as §1
Staphylococcus aureus [5] = test: In vitro minimum inhibitory concentration (MIC) against Staphylococcus aureus Smith A 9537 at 37 degrees C for 18 hr; assay type: functional; in short: as §1
Pseudomonas aeruginosa [6] = test: Efficacy on systematic infections against Pseudomonas aeruginosa A 9843 after oral administration in mice; assay type: functional; details: read-out: PD50; in short: as §2
Escherichia coli [7] = test: In vitro minimum inhibitory concentration (MIC) against Escherichia coli A 15119 at 37 degrees C for 18 h.; assay type: functional; in short: as §1
Enterococcus faecalis = test: In vitro minimum inhibitory concentration (MIC) against Enterococcus faecalis A 9808 at 37 degrees C for 18 h.; assay type: functional; in short: as §1
Staphylococcus aureus [8] = test: Efficacy on systematic infections against Staphylococcus aureus A 9537 after oral administration in mice; assay type: functional; details: read-out: PD50; in short: as §2
Morganella morganii = test: In vitro minimum inhibitory concentration (MIC) against Morganella morganii A 15153 at 37 degrees C for 18 h.; assay type: functional; in short: as §1
Pseudomonas aeruginosa [9] = test: In vitro minimum inhibitory concentration (MIC) against Pseudomonas aeruginosa A 9843 at 37 degree C for 18 h; assay type: functional; in short: as §1
Escherichia coli [10] = test: Efficacy on systematic infections against Escherichia coli A 15119 after oral administration in mice; assay type: functional; details: read-out: PD50; in short: as §2

Compound | MIC (Enterococcus faecium) | ED50 (Klebsiella pneumoniae [1]) | solubility [2] | MIC (Enterobacter cloacae) | MIC (Serratia marcescens) | MIC (Pseudomonas aeruginosa [3]) | MIC (Klebsiella pneumoniae [4]) | MIC (Staphylococcus aureus [5]) | ED50 (Pseudomonas aeruginosa [6]) | MIC (Escherichia coli [7]) | MIC (Enterococcus faecalis) | ED50 (Staphylococcus aureus [8]) | MIC (Morganella morganii) | MIC (Pseudomonas aeruginosa [9]) | ED50 (Escherichia coli [10])
CC1CN(c2cc3c(cc2F)c(=O)c(C(=O)O)cn3C(C)(C)C)CCN1 (centres undefined) | 4 µg/mL (≈ 11.1 µM) | 5.4 mg/kg | 1560 µg/mL (≈ 4320 µM) | 0.03 µg/mL (≈ 0.083 µM) | 0.5 µg/mL (≈ 1.38 µM) | 1 µg/mL (≈ 2.77 µM) | 0.015 µg/mL (≈ 0.0415 µM) | 0.06 µg/mL (≈ 0.166 µM) | 25 mg/kg | 0.008 µg/mL (≈ 0.0221 µM) | 1 µg/mL (≈ 2.77 µM) | 5.4 mg/kg | 0.5 µg/mL (≈ 1.38 µM) |  | 
CC(C)(C)n1cc(C(=O)O)c(=O)c2cc(F)c(N3C[C@@H]4C[C@H]3CN4)nc21 | 4 µg/mL (≈ 11.1 µM) | 10.8 mg/kg |  | 0.25 µg/mL (≈ 0.694 µM) | 2 µg/mL (≈ 5.55 µM) |  | 0.13 µg/mL (≈ 0.361 µM) | 0.13 µg/mL (≈ 0.361 µM) | 14 mg/kg | 0.13 µg/mL (≈ 0.361 µM) | 1 µg/mL (≈ 2.77 µM) | 0.5 mg/kg | 0.13 µg/mL (≈ 0.361 µM) | 0.5 µg/mL (≈ 1.39 µM) | 4 mg/kg
CNC1CCN(c2nc3c(cc2F)c(=O)c(C(=O)O)cn3C(C)(C)C)C1 (centres undefined) | 8 µg/mL (≈ 22.1 µM) |  |  | 0.06 µg/mL (≈ 0.166 µM) | 1 µg/mL (≈ 2.76 µM) |  | 0.13 µg/mL (≈ 0.359 µM) | 0.06 µg/mL (≈ 0.166 µM) |  | 0.06 µg/mL (≈ 0.166 µM) | 0.5 µg/mL (≈ 1.38 µM) |  | 0.5 µg/mL (≈ 1.38 µM) | 2 µg/mL (≈ 5.52 µM) | 
CN1CCN(c2nc3c(cc2F)c(=O)c(C(=O)O)cn3C(C)(C)C)CC1 | 0.5 µg/mL (≈ 1.38 µM) |  |  | 0.06 µg/mL (≈ 0.166 µM) | 0.25 µg/mL (≈ 0.69 µM) | 1 µg/mL (≈ 2.76 µM) | 0.06 µg/mL (≈ 0.166 µM) | 0.06 µg/mL (≈ 0.166 µM) |  | 0.06 µg/mL (≈ 0.166 µM) | 2 µg/mL (≈ 5.52 µM) |  | 0.5 µg/mL (≈ 1.38 µM) |  | 
CC(C)(C)n1cc(C(=O)O)c(=O)c2cc(F)c(N3C[C@@H](N)[C@H](F)C3)nc21.CS(=O)(=O)O | 2 µg/mL |  |  | 0.5 µg/mL | 0.5 µg/mL |  | 0.5 µg/mL | 0.003 µg/mL |  | 0.5 µg/mL | 0.25 µg/mL |  | 0.5 µg/mL | 2 µg/mL | 
CC(C)(C)n1cc(C(=O)O)c(=O)c2cc(F)c(N3CC4CCC3CN4)cc21 (centres undefined) | 4 µg/mL (≈ 10.7 µM) |  |  | 0.25 µg/mL (≈ 0.669 µM) | 2 µg/mL (≈ 5.36 µM) |  | 0.25 µg/mL (≈ 0.669 µM) | 0.13 µg/mL (≈ 0.348 µM) |  | 0.5 µg/mL (≈ 1.34 µM) | 1 µg/mL (≈ 2.68 µM) |  | 1 µg/mL (≈ 2.68 µM) | 2 µg/mL (≈ 5.36 µM) | 
CN1C2CCC1CN(c1nc3c(cc1F)c(=O)c(C(=O)O)cn3C(C)(C)C)C2.CS(=O)(=O)O | 16 µg/mL |  |  | 0.25 µg/mL | 2 µg/mL |  | 0.1 µg/mL | 0.25 µg/mL |  | 0.5 µg/mL | 2 µg/mL |  | 2 µg/mL | 4 µg/mL | 
CC(C)(C)n1cc(C(=O)O)c(=O)c2cc(F)c(N3C[C@@H]4C[C@H]3CN4)cc21 | 16 µg/mL (≈ 44.5 µM) |  |  | 0.5 µg/mL (≈ 1.39 µM) | 2 µg/mL (≈ 5.56 µM) |  | 0.5 µg/mL (≈ 1.39 µM) | 0.25 µg/mL (≈ 0.696 µM) | 23 mg/kg | 2 µg/mL (≈ 5.56 µM) | 4 µg/mL (≈ 11.1 µM) | 10 mg/kg | 1 µg/mL (≈ 2.78 µM) | 1 µg/mL (≈ 2.78 µM) | 
CC(C)(C)n1cc(C(=O)O)c(=O)c2cc(F)c(N3CC4CCC(C3)N4)nc21.CS(=O)(=O)O | 4 µg/mL |  |  | 0.25 µg/mL | 1 µg/mL |  | 0.13 µg/mL | 0.06 µg/mL |  | 0.13 µg/mL | 1 µg/mL |  | 0.5 µg/mL | 4 µg/mL | 
CC(C)(C)n1cc(C(=O)O)c(=O)c2cc(F)c(N3CC4CCC3CN4)nc21 (centres undefined) | 2 µg/mL (≈ 5.34 µM) |  |  | 0.06 µg/mL (≈ 0.16 µM) | 1 µg/mL (≈ 2.67 µM) |  | 0.13 µg/mL (≈ 0.347 µM) | 0.03 µg/mL (≈ 0.0801 µM) |  | 0.13 µg/mL (≈ 0.347 µM) | 0.5 µg/mL (≈ 1.34 µM) |  | 1 µg/mL (≈ 2.67 µM) | 1 µg/mL (≈ 2.67 µM) | 
CC(C)(C)n1cc(C(=O)O)c(=O)c2cc(F)c(N3CCNC(CF)C3)cc21 (centres undefined) | 8 µg/mL (≈ 21.1 µM) |  |  | 0.13 µg/mL (≈ 0.343 µM) | 1 µg/mL (≈ 2.64 µM) |  | 0.13 µg/mL (≈ 0.343 µM) | 0.13 µg/mL (≈ 0.343 µM) |  | 0.25 µg/mL (≈ 0.659 µM) | 2 µg/mL (≈ 5.27 µM) |  | 0.5 µg/mL (≈ 1.32 µM) | 4 µg/mL (≈ 10.5 µM) | 
CC(C)(C)n1cc(C(=O)O)c(=O)c2cc(F)c(N3C[C@@H](CN)[C@H](F)C3)nc21.CS(=O)(=O)O | 0.25 µg/mL |  |  | 0.06 µg/mL | 1 µg/mL |  | 0.13 µg/mL | 0.004 µg/mL | 18 mg/kg | 0.06 µg/mL | 0.03 µg/mL | 0.8 mg/kg | 0.5 µg/mL | 0.5 µg/mL | 
CC(C)(C)n1cc(C(=O)O)c(=O)c2cc(F)c(N3C4CCC3CNC4)nc21.CS(=O)(=O)O | 4 µg/mL |  |  | 0.25 µg/mL | 0.5 µg/mL |  | 0.13 µg/mL | 0.06 µg/mL |  | 0.06 µg/mL | 0.5 µg/mL |  | 0.5 µg/mL | 2 µg/mL | 
